One data set concerns Cryptococcus neoformans. Briefly: Antimicrobial activity against Cryptococcus neoformans after 72 hrs by broth dilution method. In kind it is functional. The gist of the method: (§1)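 MIC by broth dilution in triplicate, reported as mean ± SD. Panel: bacteria S. aureus, S. pyogenes, E. coli; fungi C. neoformans, A. niger, A. flavus. Ciprofloxacin served as positive control for bacteria and nystatin for fungi. DMSO was the solvent and solvent control.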
(Dilution methods test growth across graded concentrations, often in twofold steps.)

The test system of a further data set is Aspergillus niger. As to the kind of experiment: Antimicrobial activity against Aspergillus niger after 72 hrs by broth dilution method. Type of data set: functional. In short, it runs like this: as §1
The test system of the next data set is Aspergillus flavus. Briefly: Antimicrobial activity against Aspergillus flavus after 72 hrs by broth dilution method. In kind it is functional. The gist of the method:
as §1

The test system of a further data set is Staphylococcus aureus. Briefly: Antimicrobial activity against Staphylococcus aureus after 24 hrs by broth dilution method. In kind it is functional. In short, it runs like this:
as §1

The test system of a further data set is Streptococcus pyogenes. As to the kind of experiment: Antimicrobial activity against Streptococcus pyogenes after 24 hrs by broth dilution method. In kind it is functional. In short, it runs like this:
as §1

The subject of the next data set is Escherichia coli. As to the kind of experiment: Antimicrobial activity against Escherichia coli after 24 hrs by broth dilution method. Type of data set: functional. The gist of the method: as §1
Data set [1] in a line: Antioxidant activity assessed as DPPH radical scavenging activity at 20 ug/ml after 20 mins by spectrophotometry relative to control. Type of data set: physicochemical. The gist of the method:
(§2)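 Radical scavenging measured in vitro by DPPH and by hydroxyl radical scavenging assays. Each run in triplicate at five concentrations, reported as mean ± SD of three replicates.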
For orientation: Loss of DPPH colour is used to gauge radical scavenging.

Data set [2] can be described thus: Antioxidant activity assessed as DPPH radical scavenging activity at 40 ug/ml after 20 mins by spectrophotometry relative to control. In kind it is physicochemical. The gist of the method: as §2
Data set [3] can be described thus: Antioxidant activity assessed as DPPH radical scavenging activity at 60 ug/ml after 20 mins by spectrophotometry relative to control. In kind it is physicochemical. In short, it runs like this: as §2
The nature of data set [4]: Antioxidant activity assessed as DPPH radical scavenging activity at 80 ug/ml after 20 mins by spectrophotometry relative to control. Type of data set: physicochemical. The gist of the method:
as §2

The nature of data set [5]: Antioxidant activity assessed as DPPH radical scavenging activity at 100 ug/ml after 20 mins by spectrophotometry relative to control. In kind it is physicochemical. The gist of the method: as §2
Data set [6] is described as follows: Antioxidant activity assessed as hydroxyl radical scavenging activity at 20 ug/ml after 60 mins relative to control. Type of data set: physicochemical. The following applies: 1 h. In short, it runs like this:
as §2

Data set [7] in a line: Antioxidant activity assessed as hydroxyl radical scavenging activity at 40 ug/ml after 60 mins relative to control. In kind it is physicochemical. Conditions: 1 h. The gist of the method:
as §2

Data set [8] is described as follows: Antioxidant activity assessed as hydroxyl radical scavenging activity at 60 ug/ml after 60 mins relative to control. Type of data set: physicochemical. The following applies: 1 h. The gist of the method: as §2
Data set [9] can be described thus: Antioxidant activity assessed as hydroxyl radical scavenging activity at 80 ug/ml after 60 mins relative to control. In kind it is physicochemical. Conditions: 1 h. In short, it runs like this:
as §2

The nature of data set [10]: Antioxidant activity assessed as hydroxyl radical scavenging activity at 100 ug/ml after 60 mins relative to control. Type of data set: physicochemical. The following applies: 1 h. In short, it runs like this:
as §2

Converted amounts (≈) assume the structure as drawn.

As a reminder, the MIC is the lowest concentration found to suppress growth. Higher therefore signals weaker potency. With NYSTATIN, the MIC came out at 25 mg/L against Cryptococcus neoformans, 50 mg/L against Aspergillus niger and 50 mg/L against Aspergillus flavus.
On to `CCOC(=O)C1C(C(=O)c2cccs2)C1c1ccccc1OC` (configuration not stated), for which the MIC in the data set on Staphylococcus aureus worked out at 50 mg/L (≈ 151 µM); against Streptococcus pyogenes, 100 mg/L (≈ 303 µM); in the data set on Escherichia coli, 75 mg/L (≈ 227 µM); with Cryptococcus neoformans, 75 mg/L (≈ 227 µM); against Aspergillus niger, 75 mg/L (≈ 227 µM); with Aspergillus flavus, 25 mg/L (≈ 75.7 µM).
On to `CCOC(=O)[C@@H]1CC(=O)c2sccc2[C@H]1c1ccc(OCC)cc1`, for which the MIC in the data set on Staphylococcus aureus worked out at 75 mg/L (≈ 218 µM); in the data set on Streptococcus pyogenes it was 50 mg/L (≈ 145 µM); with Escherichia coli, 50 mg/L (≈ 145 µM); in the data set with Cryptococcus neoformans it was 25 mg/L (≈ 72.6 µM); against Aspergillus niger, 75 mg/L (≈ 218 µM); against Aspergillus flavus it was 100 mg/L (≈ 290 µM). Moreover, the Activity in data set [1] is recorded as 17.08%; in data set [2], 18.54%; in data set [3] it was 22.87%; in data set [4], 25.43%; in data set [5] it was 28.96%; in data set [6], 15.43%. In addition, the Activity came to 19.76% in [7], 26.98% in data set [8], 34.13% in [9] and 37.99% in data set [10].
On to `CCOC(=O)C1C(C(=O)c2cccs2)C1c1ccc(OC)cc1OC` (configuration not stated), for which the MIC stood at 25 mg/L (≈ 69.4 µM) with Staphylococcus aureus; 25 mg/L (≈ 69.4 µM) against Streptococcus pyogenes; 25 mg/L (≈ 69.4 µM) with Escherichia coli; 25 mg/L (≈ 69.4 µM) in the data set on Cryptococcus neoformans; 50 mg/L (≈ 139 µM) in the data set on Aspergillus niger; 50 mg/L (≈ 139 µM) with Aspergillus flavus.
On to `CCOC(=O)[C@@H]1CC(=O)c2sccc2[C@H]1c1ccccc1OC`, for which the MIC against Staphylococcus aureus stood at 25 mg/L (≈ 75.7 µM); in the data set with Streptococcus pyogenes, 50 mg/L (≈ 151 µM); with Escherichia coli it was 50 mg/L (≈ 151 µM); against Cryptococcus neoformans, 25 mg/L (≈ 75.7 µM); against Aspergillus niger, 25 mg/L (≈ 75.7 µM); against Aspergillus flavus, 50 mg/L (≈ 151 µM). For the same molecule, the Activity in data set [1] is 10.76%; in [2], 13.54%; in data set [3], 17.76%; in data set [4], 19.65%; in data set [5] it was 21.65%; in [6], 11.87%. Also, the Activity was found to be 15.98% in [7], 22.76% in data set [8], 29.77% in [9] and 31.56% in [10].
For `COc1ccc(O)c(C(C)(C)C)c1.COc1ccc(O)cc1C(C)(C)C` [BUTYLATED HYDROXYANISOLE], the Activity is 13.87% in data set [6]; 17.95% in [7]; 25.58% in data set [8]; 32.03% in data set [9]; 36.87% in data set [10].
On to `CCOC(=O)[C@@H]1CC(=O)c2sccc2[C@H]1c1ccc(OC)c(OC)c1`, for which the MIC in the data set on Staphylococcus aureus amounted to 50 mg/L (≈ 139 µM); against Streptococcus pyogenes, 50 mg/L (≈ 139 µM); against Escherichia coli, 25 mg/L (≈ 69.4 µM); in the data set with Cryptococcus neoformans it was 25 mg/L (≈ 69.4 µM); in the data set on Aspergillus niger, 25 mg/L (≈ 69.4 µM); against Aspergillus flavus it was 50 mg/L (≈ 139 µM). Besides, the Activity in [1] worked out at 14.65%; in data set [2], 14.76%; in data set [3] it was 20.93%; in [4] it was 22.87%; in data set [5] it was 25.54%; in data set [6] it was 12.23%. Further, the Activity in data set [7] is 16.64%; in [8], 24.07%; in [9] it was 30.37%; in data set [10], 34.02%.
For `O=C1O[C@H]([C@@H](O)CO)C(O)=C1O` [ASCORBIC ACID], the Activity in [1] was found to be 15.08%; in data set [2], 16.87%; in data set [3] it was 21.98%; in data set [4] it was 24.25%; in data set [5] it was 28.65%.
For the molecule `CCOC(=O)[C@@H]1CC(=O)c2sccc2[C@H]1c1ccc(OC)cc1OC`, the MIC with Staphylococcus aureus stood at 50 mg/L (≈ 139 µM); in the data set with Streptococcus pyogenes it was 50 mg/L (≈ 139 µM); against Escherichia coli it was 75 mg/L (≈ 208 µM); against Cryptococcus neoformans it was 50 mg/L (≈ 139 µM); in the data set with Aspergillus niger, 100 mg/L (≈ 277 µM); in the data set with Aspergillus flavus, 75 mg/L (≈ 208 µM). The Activity in [1] amounted to 9.76%; in data set [2] it was 11.76%; in data set [3] it was 14.98%; in data set [4], 18.64%; in data set [5], 20.76%; in data set [6], 10.05%. Also, the Activity came to 12.76% in data set [7], 19.87% in [8], 23.87% in data set [9] and 26.82% in [10].
In the case of `CCOC(=O)[C@@H]1CC(=O)c2sccc2[C@H]1c1cc(OC)cc(OC)c1`, the MIC with Staphylococcus aureus was 12.5 mg/L (≈ 34.7 µM); in the data set with Streptococcus pyogenes, 25 mg/L (≈ 69.4 µM); in the data set on Escherichia coli, 12.5 mg/L (≈ 34.7 µM); against Cryptococcus neoformans, 12.5 mg/L (≈ 34.7 µM); in the data set with Aspergillus niger, 25 mg/L (≈ 69.4 µM); against Aspergillus flavus it was 25 mg/L (≈ 69.4 µM). Also, the Activity in data set [1] stood at 18.56%; in data set [2], 19.97%; in data set [3], 24.76%; in [4], 27.43%; in data set [5], 31.54%; in [6], 16.76%. In addition, the Activity in data set [7] is 20.65%; in data set [8] it was 29.65%; in [9], 36.32%; in [10], 41.5%.
In the case of `CCOC(=O)C1C(C(=O)c2cccs2)C1c1cc(OC)cc(OC)c1` (configuration not stated), the MIC with Staphylococcus aureus worked out at 50 mg/L (≈ 139 µM); against Streptococcus pyogenes, 75 mg/L (≈ 208 µM); against Escherichia coli it was 75 mg/L (≈ 208 µM); against Cryptococcus neoformans it was 50 mg/L (≈ 139 µM); against Aspergillus niger, 50 mg/L (≈ 139 µM); against Aspergillus flavus, 75 mg/L (≈ 208 µM).
On to `CCOC(=O)C1C(C(=O)c2cccs2)C1c1ccc(OC)cc1` (configuration not stated), for which the MIC against Staphylococcus aureus worked out at 50 mg/L (≈ 151 µM); in the data set on Streptococcus pyogenes, 50 mg/L (≈ 151 µM); in the data set with Escherichia coli, 50 mg/L (≈ 151 µM); against Cryptococcus neoformans, 50 mg/L (≈ 151 µM); in the data set on Aspergillus niger it was 100 mg/L (≈ 303 µM); in the data set on Aspergillus flavus, 100 mg/L (≈ 303 µM).
As to `CCOC(=O)C1C(C(=O)c2cccs2)C1c1ccc(OC)c(OC)c1` (configuration not stated), the MIC was found to be 25 mg/L (≈ 69.4 µM) with Staphylococcus aureus; 50 mg/L (≈ 139 µM) in the data set with Streptococcus pyogenes; 25 mg/L (≈ 69.4 µM) in the data set with Escherichia coli; 25 mg/L (≈ 69.4 µM) in the data set with Cryptococcus neoformans; 25 mg/L (≈ 69.4 µM) against Aspergillus niger; 50 mg/L (≈ 139 µM) in the data set on Aspergillus flavus.
Consider `O=C(O)c1cn(C2CC2)c2cc(N3CCNCC3)c(F)cc2c1=O` [CIPROFLOXACIN], for which the figures for the MIC against Streptococcus pyogenes and in the data set with Escherichia coli were 50 mg/L (≈ 151 µM) and 25 mg/L (≈ 75.4 µM), respectively.
For the molecule `CCOC(=O)[C@@H]1CC(=O)c2sccc2[C@H]1c1ccc(OC)cc1`, the MIC is 50 mg/L (≈ 151 µM) against Staphylococcus aureus; 25 mg/L (≈ 75.7 µM) against Streptococcus pyogenes; 50 mg/L (≈ 151 µM) with Escherichia coli; 50 mg/L (≈ 151 µM) in the data set with Cryptococcus neoformans; 25 mg/L (≈ 75.7 µM) with Aspergillus niger; 50 mg/L (≈ 151 µM) in the data set on Aspergillus flavus. Also, the Activity in [1] worked out at 15.02%; in [2] it was 16.71%; in data set [3], 20.31%; in [4], 23.92%; in data set [5] it was 26.22%; in data set [6] it was 13.03%. Further, the Activity in [7] is 17.98%; in [8], 24.76%; in data set [9], 30.98%; in data set [10], 34.09%.
Consider `CCOC(=O)C1C(C(=O)c2cccs2)C1c1ccc(OCC)cc1` (configuration not stated), for which the MIC with Staphylococcus aureus came to 12.5 mg/L (≈ 36.3 µM); against Streptococcus pyogenes, 25 mg/L (≈ 72.6 µM); against Escherichia coli, 25 mg/L (≈ 72.6 µM); against Cryptococcus neoformans it was 12.5 mg/L (≈ 36.3 µM); with Aspergillus niger, 12.5 mg/L (≈ 36.3 µM); in the data set with Aspergillus flavus, 25 mg/L (≈ 72.6 µM).
